Reference: ChEMBL document CHEMBL1122854, “Novel bis[1,6-dihydro-6,6-dimethyl-1,3,5-triazine-2,4-diamines] as antitrypanosomal agents” (1985)
Where “and” joins values, the source holds several entries; their conditions need not be identical. Equal entries are not always repeated.

Key:
Assay type in all cases: functional
Settings in all cases: route subcutaneous
[1] = system: Trypanosoma brucei rhodesiense; assay: Antitrypanosomal activity against Trypanosoma rhodesiense infections in mice, 424 mg/kg administered subcutaneously
In short: (§1)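 IUR/HA Swiss mice (six weeks old, 30-32 g) infected i.p. with Wellcome CT strain T. rhodesiense. A single subcutaneous dose in peanut oil was given about 2 h after inoculation, with five mice per dose level. Positive control was stilbamidine or 2-hydroxystilbamidine isethionate at 40 mg/kg. Deaths before day 4 were scored toxic, and 30-day survivors cured.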

[2] = system: Trypanosoma brucei rhodesiense; assay: Antitrypanosomal activity was evaluated against Trypanosoma rhodesiense infections in mice, at dose 106 mg/kg, administered subcutaneously; in short: as §1
[3] = system: Trypanosoma brucei rhodesiense; assay: Anti-trypanosomal activity against Trypanosoma rhodesiense infections in mice, 26 mg/kg administered subcutaneously
In short: (§2)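 Six-week-old IUR/HA Swiss mice (30-32 g), 5 per dose, infected ip with 0.5 mL of a 1:50 000 dilution of heparinized heart blood from donor mice infected 3 days before (Wellcome CT strain). Single sc dose in peanut oil about 2 h post-inoculation. Deaths before day 4 counted toxic. ΔMST versus untreated controls; survivors at 30 days counted cured.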

[4] = system: Trypanosoma brucei rhodesiense; assay: Antitrypanosomal activity was evaluated against Trypanosoma rhodesiense infections in mice, at dose 424 mg/kg, administered subcutaneously;Toxic; in short: as §1
[5] = system: Trypanosoma brucei rhodesiense; assay: Antitrypanosomal activity against Trypanosoma rhodesiense infections in mice, 106 mg/kg administered subcutaneously; in short: as §2
[6] = system: Trypanosoma brucei rhodesiense; assay: Antitrypanosomal activity was evaluated against Trypanosoma rhodesiense infections in mice, at dose 424 mg/kg, administered subcutaneously; in short: as §2
[7] = system: Trypanosoma brucei rhodesiense; assay: Antitrypanosomal activity was evaluated against Trypanosoma rhodesiense infections in mice, at dose 26 mg/kg, administered subcutaneously;Toxic; in short: as §1
[8] = system: Trypanosoma brucei rhodesiense; assay: Antitrypanosomal activity against Trypanosoma rhodesiense infections in mice, 3.3 mg/kg administered subcutaneously; in short: as §2
[9] = system: Trypanosoma brucei rhodesiense; assay: Antitrypanosomal activity against Trypanosoma rhodesiense infections in mice, 6.6 mg/kg administered subcutaneously; in short: as §2
[10] = system: Trypanosoma brucei rhodesiense; assay: Antitrypanosomal activity was evaluated against Trypanosoma rhodesiense infections in mice, at dose 26 mg/kg, administered subcutaneously; in short: as §1
[11] = system: Trypanosoma brucei rhodesiense; assay: Antitrypanosomal activity was evaluated against Trypanosoma rhodesiense infections in mice, at dose 1.6 mg/kg, administered subcutaneously; in short: as §2
[12] = system: Trypanosoma brucei rhodesiense; assay: Antitrypanosomal activity was evaluated against Trypanosoma rhodesiense infections in mice, at dose 106 mg/kg, administered subcutaneously;Toxic; in short: as §1
Mus musculus [13] = assay: Antitrypanosomal activity was evaluated against Trypanosoma rhodesiense infections in mice, at dose 212 mg/kg, administered subcutaneously;Toxic; in short: as §1
[14] = system: Trypanosoma brucei rhodesiense; assay: (§3) Antitrypanosomal activity was evaluated against Trypanosoma rhodesiense infections in mice, at dose 212 mg/kg, administered subcutaneously; in short: as §2
[15] = system: Trypanosoma brucei rhodesiense; assay: (§4) Antitrypanosomal activity was evaluated against Trypanosoma rhodesiense infections in mice, at dose 53 mg/kg, administered subcutaneously; in short: as §2
Mus musculus [16] = assay: Antitrypanosomal activity was evaluated against Trypanosoma rhodesiense infections in mice, at dose 26 mg/kg, administered subcutaneously;Cures; in short: as §1
Mus musculus [17] = assay: as §4; in short: as §1
Mus musculus [18] = assay: Antitrypanosomal activity was evaluated against Trypanosoma rhodesiense infections in mice, at dose 13 mg/kg, administered subcutaneously;Toxic; in short: as §1
Mus musculus [19] = assay: as §3; in short: as §1
Mus musculus [20] = assay: Antitrypanosomal activity was evaluated against Trypanosoma rhodesiense infections in mice, at dose 6.6 mg/kg, administered subcutaneously; in short: as §1
Mus musculus [21] = assay: Antitrypanosomal activity was evaluated against Trypanosoma rhodesiense infections in mice, at dose 13 mg/kg, administered subcutaneously; in short: as §1
Mus musculus [22] = assay: Antitrypanosomal activity was evaluated against Trypanosoma rhodesiense infections in mice, at dose 212 mg/kg, administered subcutaneously;Cures; in short: as §1
Mus musculus [23] = assay: Antitrypanosomal activity was evaluated against Trypanosoma rhodesiense infections in mice, at dose 106 mg/kg, administered subcutaneously;Cures; in short: as §1
Mus musculus [24] = assay: Antitrypanosomal activity was evaluated against Trypanosoma rhodesiense infections in mice, at dose 424 mg/kg, administered subcutaneously;Cures; in short: as §1
Mus musculus [25] = assay: Antitrypanosomal activity was evaluated against Trypanosoma rhodesiense infections in mice, at dose 53 mg/kg, administered subcutaneously;Cures; in short: as §1
Mus musculus [26] = assay: Antitrypanosomal activity was evaluated against Trypanosoma rhodesiense infections in mice, at dose 13 mg/kg, administered subcutaneously;Cures; in short: as §1
Mus musculus [27] = assay: Antitrypanosomal activity was evaluated against Trypanosoma rhodesiense infections in mice, at dose 6.6 mg/kg, administered subcutaneously;Cures; in short: as §1

Structure (SMILES)	Toxic [1]	Toxic [2]	Delta MST [3] [days]	Delta MST [5] [days]	Delta MST [6] [days]	Delta MST [8] [days]	Delta MST [9] [days]	other results
Cl.Cl.NC1=NC(C2CCC3(CC2)N=C(N)N=C(N)N3c2ccc(Cl)cc2)N(c2ccc(Cl)cc2)C(N)=N1 (centres undefined)	5	4	1	–	–	–	–	–
CC1(C)N=C(N)N=C(N)N1c1cccc2c(N3C(N)=NC(N)=NC3(C)C)cccc12.Cl.Cl	–	–	1.1	-0.3	-0.3	–	–	Toxic [4]: 3
Cc1cc(S(=O)(=O)c2ccc(N3C(N)=NC(N)=NC3(C)C)cc2)ccc1N1C(N)=NC(N)=NC1(C)C.Cl.Cl	5	5	0.7	–	–	0.2	0.4	Toxic [7]: 4
CC1(C)N=C(N)N=C(N)N1c1cccc(N2C(N)=NC(N)=NC2(C)C)c1.Cl.Cl	5	5	0	–	–	0	0	Toxic [10]: 1; Delta MST [11]: 0 days
CC1(C)N=C(N)N=C(N)N1c1ccc(OCCCCCCCCCCOc2ccc(N3C(N)=NC(N)=NC3(C)C)cc2)cc1.Cl.Cl	–	–	-0.1	0.1	0.1	–	–	–
CC1(C)N=C(N)N=C(N)N1c1cc(C(=O)O)cc(N2C(N)=NC(N)=NC2(C)C)c1.Cl.Cl	–	–	-0.1	0.1	-0.1	–	–	–
CC1(C)N=C(N)N=C(N)N1c1ccc(CC(Cc2ccc(N3C(N)=NC(N)=NC3(C)C)cc2)C(=O)O)cc1.Cl.Cl	–	–	0	0.2	0	–	–	Toxic [4]: 2
CC1(C)N=C(N)N=C(N)N1c1ccc(OCCCCOc2ccc(N3C(N)=NC(N)=NC3(C)C)cc2)cc1.Cl.Cl	5	–	0.3	1	–	0.2	0	Toxic [7]: 1; Toxic [12]: 4; Delta MST [11]: 0 days
CC1(C)N=C(N)N=C(N)N1c1ccc(N2C(N)=NC(N)=NC2(C)C)cc1.Cl.Cl	3	–	0	0.2	1	-0.1	0.1	Delta MST [11]: 0.1 days
CC1(C)N=C(N)NC(Nc2ccc(CCc3ccc(NC4=NC(C)(C)N=C(N)N4)cc3)cc2)=N1.Cl	–	–	0.2	0.8	0	–	–	Toxic [4]: 3
CC1(C)N=C(N)N=C(N)N1c1cc(Cl)c(N2C(N)=NC(N)=NC2(C)C)c(Cl)c1.Cl.Cl	–	–	–	–	–	–	–	Toxic (Mus musculus [13]): 4; Delta MST [14]: -0.2 days; Delta MST [15]: -0.2 days
Cc1ccc(N2C(N)=NC(N)=NC2(C)C)cc1NC(=O)Nc1cc(N2C(N)=NC(N)=NC2(C)C)ccc1C.Cl.Cl	–	–	-0.1	-0.1	-0.1	–	–	Toxic [4]: 3
CC1(C)N=C(N)N=C(N)N1c1ccc(SSc2ccc(N3C(N)=NC(N)=NC3(C)C)cc2)cc1.Cl.Cl	–	–	0.1	0.1	0.5	–	–	–
CC1(C)N=C(N)N=C(N)N1c1ccc(NC(=O)Nc2ccc(N3C(N)=NC(N)=NC3(C)C)cc2)cc1.Cl.Cl	5	5	–	–	–	–	–	Cures (Mus musculus [16]): 1; Toxic [7]: 1; Toxic (Mus musculus [17]): 5
CC(C)(c1ccc(N2C(N)=NC(N)=NC2(C)C)cc1)c1ccc(N2C(N)=NC(N)=NC2(C)C)cc1.Cl.Cl	5	–	1.3	1.8	–	–	0.9	Toxic [7]: 1; Toxic (Mus musculus [18]): 1; Toxic [12]: 2
CC1(C)N=C(N)N=C(N)N1c1ccc(Cc2ccc(N3C(N)=NC(N)=NC3(C)C)cc2[N+](=O)[O-])c([N+](=O)[O-])c1.Cl.Cl	5	5	0.6	–	–	–	–	–
CC1(C)N=C(N)N=C(N)N1c1ccc2c(c1)S(=O)(=O)c1cc(N3C(N)=NC(N)=NC3(C)C)ccc1C2.Cl.Cl	5	–	0	-0.3	–	0	0.2	Toxic [12]: 4; Delta MST [11]: 0 days
Cc1ccc(NC(=O)Nc2ccc(C)c(N3C(N)=NC(N)=NC3(C)C)c2)cc1N1C(N)=NC(N)=NC1(C)C.Cl.Cl	5	–	0	0	–	–	–	Toxic [7]: 2; Toxic [12]: 2
CC1(C)N=C(N)N=C(N)N1c1ccc(OCCCCCCCCCCCCOc2ccc(N3C(N)=NC(N)=NC3(C)C)cc2)cc1.Cl.Cl	–	–	0.2	0.8	0.8	–	–	Delta MST [14]: 0.8 days; Delta MST [15]: 0.4 days
CC1(C)N=C(N)N=C(N)N1c1ccc2oc3ccc(N4C(N)=NC(N)=NC4(C)C)cc3c2c1.Cl.Cl	5	5	-0.2	–	–	–	-0.2	Delta MST [11]: 0.2 days
CC1(C)N=C(N)N=C(N)N1c1ccc(C(c2ccccc2)c2ccc(N3C(N)=NC(N)=NC3(C)C)cc2)cc1.Cl.Cl	5	2	–	4.3	–	–	–	Toxic (Mus musculus [19]): 2; Delta MST [14]: 4.3 days; Delta MST ([15]; 53 mg/kg): 2.3 days and 2.8 days
CC1(C)N=C(N)N=C(N)N1c1ccc(OCCOc2ccc(N3C(N)=NC(N)=NC3(C)C)cc2)cc1.Cl.Cl	5	5	8.9	–	–	1	2.6	Toxic [7]: 4; Delta MST [11]: 2.8 days
CC1(C)N=C(N)N=C(N)N1c1ccc(Sc2ccc(N3C(N)=NC(N)=NC3(C)C)cc2)cc1.Cl.Cl	5	5	2.7	–	–	0.6	0.6	Toxic [7]: 1
CC1(C)N=C(N)N=C(N)N1c1ccc(OCCCCCCOc2ccc(N3C(N)=NC(N)=NC3(C)C)cc2)cc1.Cl.Cl	5	5	–	–	–	–	–	Toxic (Mus musculus [20]): 1; Toxic [10]: 5; Toxic (Mus musculus [21]): 5
CC1(C)N=C(N)N=C(N)N1c1ccc(OCCCCCOc2ccc(N3C(N)=NC(N)=NC3(C)C)cc2)cc1.Cl.Cl	5	5	–	–	–	0.2	0.4	Toxic [10]: 5; Toxic (Mus musculus [21]): 5; Delta MST [11]: 0 days
Cl.Cl.NC1=NC2(CCCCC2)NC(Nc2ccc(CCc3ccc(NC4=NC5(CCCCC5)NC(N)=N4)cc3)cc2)=N1	–	–	0.2	0.2	0.2	–	–	–
Cl.Cl.NC1=NC2(CCCCC2)N(c2ccc(CCc3ccc(N4C(N)=NC(N)=NC45CCCCC5)cc3)cc2)C(N)=N1	–	–	1.3	12	–	–	–	Cures (Mus musculus [22]): 3; Cures (Mus musculus [16]): 2; Cures (Mus musculus [23]): 3; Cures (Mus musculus [24]): 4; Cures (Mus musculus [25]): 2; Toxic [4]: 1; Toxic (Mus musculus [13]): 1; Delta MST [14]: 11 days; Delta MST [15]: 9 days
COc1cc(-c2ccc(N3C(N)=NC(N)=NC3(C)C)c(OC)c2)ccc1N1C(N)=NC(N)=NC1(C)C.Cl.Cl	5	–	8.9	11.2	–	7.2	13.5	Cures (Mus musculus [26]): 3; Cures (Mus musculus [22]): 2; Cures (Mus musculus [16]): 4; Cures (Mus musculus [23]): 2; Cures (Mus musculus [27]): 3; Cures (Mus musculus [25]): 3; Delta MST [11]: 2.2 days; Delta MST [14]: 3.2 days; Delta MST [15]: 4.9 days
CC1(C)N=C(N)NC(Nc2ccc(NC3=NC(C)(C)N=C(N)N3)cc2)=N1.Cl.Cl	5	4	1.3	1.9	–	–	–	–
